Bioassay records from PubChem BioAssay.
Compounds with a hit are over-represented: about 3.8% of the library has one in this group of screens.
KCNK3 block: human KCNK3 channel inhibition, primary screen | O14649 | CHO-KCNK3 thallium flux, FluxOR fluorescence; hits give low values | B-score at 10 µM | 340,000 compounds, 0.84% hits;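 active = B-score under library mean minus 4 SD, starting fluorescence ratio at most library mean plus 5 SD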;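 also: more negative B-score means stronger inhibition of thallium flux through KCNK3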
KCNQ1 block: human KCNQ1 channel inhibition; P51787; AID 2642; 310,000 compounds, 1.3% hits; B-score at 10 µM; CHO-K1 KCNQ1, FluxOR thallium flux fluorescence; hits give high values;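 active = compounds whose thallium flux B-score, printed positive for inhibition, exceeds three library SD while starting fluorescence stays within three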;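 also: channel opened by potassium depolarization with thallium stimulus after 20 min compound exposure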
Target sequence (P51787 whole entry, looked up): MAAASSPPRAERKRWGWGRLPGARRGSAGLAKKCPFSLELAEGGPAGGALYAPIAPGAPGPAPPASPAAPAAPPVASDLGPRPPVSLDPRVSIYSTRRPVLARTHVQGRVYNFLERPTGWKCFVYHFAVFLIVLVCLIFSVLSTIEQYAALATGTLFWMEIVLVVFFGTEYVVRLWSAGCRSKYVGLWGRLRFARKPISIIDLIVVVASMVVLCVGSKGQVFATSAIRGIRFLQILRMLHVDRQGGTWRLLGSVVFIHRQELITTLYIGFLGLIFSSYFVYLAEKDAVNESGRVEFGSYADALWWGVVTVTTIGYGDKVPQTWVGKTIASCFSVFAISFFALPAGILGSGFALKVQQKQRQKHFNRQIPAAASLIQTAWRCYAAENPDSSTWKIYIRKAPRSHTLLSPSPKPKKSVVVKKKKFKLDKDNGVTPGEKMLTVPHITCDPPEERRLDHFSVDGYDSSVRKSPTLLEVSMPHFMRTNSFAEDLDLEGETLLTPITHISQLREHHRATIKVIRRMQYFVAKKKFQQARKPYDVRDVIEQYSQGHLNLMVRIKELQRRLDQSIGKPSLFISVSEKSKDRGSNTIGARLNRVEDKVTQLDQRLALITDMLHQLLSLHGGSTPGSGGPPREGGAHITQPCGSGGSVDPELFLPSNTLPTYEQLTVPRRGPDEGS
Kir21 block: blocks the mouse Kir2.1 inward-rectifier potassium channel; 310,000 compounds, 0.85% hits; HEK293-Kir2.1, FluxOR thallium flux fluorescence; hits give low values; AID 1672; B-score at 10 µM; P35561;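 active = fluorescence ratio B-score at or below minus 3 SD of library scores, with starting-brightness B-score within 2 SD, cut at about -4.2 in these data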;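 also: channel flux triggered by added potassium and thallium sulfate stimulus; B-score of peak minus minimum fluorescence over baseline after thallium stimulus; more negative B-score means stronger Kir2.1 block with less thallium influx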
KCNK9 block: blocks the human KCNK9 two-pore domain potassium channel; HEK293 KCNK9, FluxOR thallium flux fluorescence; hits give low values; B-score at 10 µM; AID 488922; 310,000 compounds, 1.2% hits; Q9NPC2;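 active = ratio B-score over 3 SD below the library mean, with starting fluorescence within 5 SD of its mean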;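 also: negative B-score means less thallium flux so channel inhibition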
hERG protect: hERG (human) protection from proarrhythmic block; Q12809; CHO-hERG, FluxOR thallium flux, dofetilide IC70 present; activation (rescue from dofetilide block), less the hit threshold, % at 10 µM; 310,000 compounds, 0.51% hits; AID 1511;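 active = activation above the mean of controls blocked by dofetilide plus 5 SD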;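 also: thallium influx through hERG after potassium depolarization seen as dye fluorescence rise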
KCNQ1 act: human KCNQ1 channel potentiation or activation. CHO-K1 KCNQ1, thallium flux FluxOR fluorescence; hits give high values. B-score at 10 µM. 310,000 compounds, 0.35% hits. AID 2648;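 active = fluorescence ratio B-score, a plate-corrected score, at least three library SD, with initial intensity B-score within 5 SD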
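Assay system: CHO-K1 cells stably expressing KCNQ1; Medium: assay buffer with matched DMSO; Also added: K+/Tl+ depolarizing stimulus; Dosing: single dose; Timing: dye 90 min, compound 20 min, room temperature; Measured by: kinetic FluxOR thallium fluorescence, 10-s 1-Hz baseline, 110-s post-stimulus read; Read-out: peak-minus-minimum fluorescence over initial fluorescence, negative-control normalized, B-scored.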
* hit, by the source's call; i = inactive; · = not tested or not shown.

SMILES	KCNK3 block	KCNQ1 block	Kir21 block	KCNK9 block	hERG protect	KCNQ1 act
COc1cccc(C(=O)NCCS(=O)(=O)N2CCN(C(=O)c3ccco3)CC2)c1	i	i	-0.05	i	-6	i
CC(C)Cn1c(SCC(=O)N2CCCc3ccccc32)nc2ccccc2c1=O	·	6*	-0.05	i	-10	i
O=C(C[n+]1ccccc1)N/N=C/c1ccc(Cl)c(Cl)c1	i	i	0	i	5.2*	i
Brc1ccc(OCCOCCOc2cccc3cccnc23)cc1	i	i	-2.2	i	-10	i
CC1CC(C)CN(C(=O)/C=C/c2ccc(S(=O)(=O)N3CCOCC3)cc2)C1 (stereo not drawn)	i	·	·	·	·	·
NNc1nc(Nc2ccc([N+](=O)[O-])cc2)nc(N2CCCCCC2)n1	i	6*	-0.97	i	-5	i
O=C(CCNc1cccc(F)c1)c1cccc([N+](=O)[O-])c1	i	8*	-0.16	i	-20	i
CCCCCNS(=O)(=O)c1cc2c3c(c1)CCC(=O)N3CCC2	i	i	-2.4	i	-5	i
Cc1ccc(C(=O)Sc2cccccc2=O)cc1	i	i	-2.5	i	5.5*	15*
CCN1CCN(Cc2ccc(NC(=O)c3ccc(C)c(NC(=O)C(=O)c4c[nH]c5ccccc45)c3)cc2C(F)(F)F)CC1	i	12*	0.05	i	-40	i
CCCCCc1c(C)[nH]c2nc3ccccc3n2c1=O	i	i	-1.1	i	1	i
CCn1c(CNc2cccc(Cl)c2)nnc1SCC(=O)OC1CCCCC1	i	i	-5.1*	i	-15	i
O=C(/C=C/c1cccc([N+](=O)[O-])c1)NCCSCc1c(Cl)cccc1Cl	i	i	0.27	i	-11	i
Cc1nn(Cc2ccccc2)c(Cl)c1/C=C/C(=O)OCC(=O)N1CCCC1=O	i	i	0.16	i	-16	i
O=[N+]([O-])c1ccc(/C=N/Nc2nc(N3CCCCCC3)nc(N3CCCCCC3)n2)o1	i	6*	-0.94	-7*	-12	i
CC(CC12CC3CC(CC(C3)C1)C2)NCc1ccccc1O (stereo not drawn)	i	6*	-5*	i	-13	i
COc1ccc(N2C(C(C)=O)=NN(c3ccccc3)C2c2cccs2)cc1 (stereo not drawn)	i	7*	0.36	i	-9	i
COc1ccc2c(c1)sc1nc(=O)ccn12	i	i	1.1	i	-11	i
CN(CC(=O)Nc1ccc(F)cc1)C(=O)c1cc(-c2cccs2)nn1-c1ccccc1	i	·	·	·	·	·
CC(C)(C)n1nnnc1C(c1cccs1)N(Cc1cccnc1)Cc1ccco1 (stereo not drawn)	i	i	-1	-7.2*	-9	i
C=CCOC(=O)C1=C[C@@H](c2csc3ccccc23)C[C@@H](OCCCCO)O1	i	i	0.17	i	-11	i
O=C(NCc1nc2ccccc2[nH]1)C1=C[C@@H](C2CCCCC2)C[C@@H](OCc2ccc(CO)cc2)O1	i	9*	-0.37	i	-5	i
CC(=O)Oc1cccc(NC(=O)c2cccc(C(=O)Nc3cccc(OC(C)=O)c3)c2)c1	i	i	0.01	i	-5	i
Cc1ccc(OC(C)C(=O)Nc2ccccc2C(=O)NCc2cccnc2)cc1C (stereo not drawn)	i	6*	-2.4	i	-24	i
Cc1cc(C(=O)Nn2c(-c3ccc(Br)cc3)nc3ccccc3c2=O)ccc1[N+](=O)[O-]	i	6*	0.93	i	-10	i
SMILES	KCNK3 block	KCNQ1 block	Kir21 block	KCNK9 block	hERG protect	KCNQ1 act
CC(C)C(=O)N1CCN(c2ccccc2NC(=O)c2ccc(Br)o2)CC1	i	·	·	·	·	·
Cc1cccc(NC(=O)CSc2ncnc3sc(C)c(C)c23)n1	i	i	-1.7	i	-2	i
Cc1ccc(-c2csc3nc[nH]c(=S)c23)cc1	i	i	1.6	i	53*	26*
O=C(Nc1ccc(Oc2cccnc2)cc1)C1CCN(Cc2ccccc2)CC1	i	i	-3.5	i	-6	i
C/C(=N\NC(=O)C1(C)CC1(Br)Br)c1cccc(NC(=O)C2CCC2)c1 (stereo not drawn)	i	i	0.55	-7.4*	-11	i
CC(NC(=O)Cc1ccc(NS(=O)(=O)c2cccc(C(F)(F)F)c2)cc1)c1ccccn1 (stereo not drawn)	i	i	1.9	i	-6	i
COCCCNCCOc1ccc(C(C)(C)c2ccccc2)cc1	i	i	-13*	i	-10	i
CCOC(=O)C1CCN(C(=O)Cc2c(C(=O)O)n(CC)c3ccccc23)CC1	i	i	-0.6	i	5.5*	i
Cc1cc(N/N=C2\CC(C)CC(C)(C)C2)nc2ccccc12 (stereo not drawn)	i	14*	0.22	i	-24	i
COc1ccc(OCCOCCOc2ccc(C)cc2[N+](=O)[O-])cc1	i	i	-0.02	i	-6	i
Cn1cc([N+](=O)[O-])c(C(=O)Nc2cc(Oc3cccnc3)cc([N+](=O)[O-])c2)n1	·	i	-0.45	i	-8	i
O=C(OCc1cccc([N+](=O)[O-])c1)c1ccc2ccccc2n1	i	i	1.6	i	5.2*	i
CCC1(CC)C(=O)N(c2ccccc2)C(=N)N(c2ccccc2)C1=O	i	·	·	·	·	·
OCC1(CCCc2ccccc2)CCN(C2CCSCC2)CC1	i	i	-0.7	i	-12	i
O=C(CCCN1C(=O)NC2(CCCC2)C1=O)NCc1ccccc1	i	·	·	·	·	·
Cc1ccc2c(c1)sc1nc(=O)ccn12	i	i	-0.47	i	6.7*	i
CCCCCc1ccc(OCCCC[n+]2ccc(C)cc2)c(CCCCC)c1	i	11*	-9.1*	-7.2*	-27	i
O=C(COc1ccccc1)NC(=S)N1CCc2ccccc21	i	i	-0.25	i	4.9*	10*
CCCCCCOc1ccc(/C(C)=N/NC2=NCCN2)cc1	i	13*	0.71	i	-32	i
ON/C=N/C(=S)Nc1ncc(C(F)(F)F)cc1Cl	i	i	-1.4	i	14*	20*
Cc1ccccc1Nc1nc(N)nc(CCl)n1	i	i	-1.8	i	-3	i
Cc1ccc(-n2c(SCC(=O)NCc3ccco3)nc3c(sc4ccccc43)c2=O)cc1	i	i	1.2	i	-12	i
COC(=O)c1[nH]c2ccc(F)cc2c1NS(=O)(=O)c1ccc(OC)cc1OC	i	i	0.01	-6.6*	-4	i
